Our source for the Km, Vmax and Drug metabolism values is ChEMBL document CHEMBL3525985, “Regiospecificity and stereospecificity of human UDP-glucuronosyltransferases in the glucuronidation of estriol, 16-epiestriol, 17-epiestriol, and 13-epiestradiol” (Drug Metab Dispos, 2013).

Structures are written as SMILES.

What all share (type): ADME
Data set [1] in a line: Drug metabolism in human intestine microsomes assessed as 17-epiestriol-16-glucuronide formation after 15 to 60 mins by Michaelis-Menten equation analysis in presence of UDPGA. An outline of the steps:
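Pooled human intestine microsomes (6 donors), 0.5 or 10 µg, with alamethicin at 5% of total protein. Incubated with 50 mM phosphate pH 7.4, 10 mM MgCl₂, 5 mM UDPGA and 10% DMSO for 15–60 min at 37°C. Each glucuronide regioisomer quantified by HPLC, in triplicate, with substrate consumption at or below 10%.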

For data set [2], the system named is Liver microsome. Description: Drug metabolism in human liver microsomes assessed as 17-epiestriol-16-glucuronide formation after 15 to 60 mins by Michaelis-Menten equation analysis in presence of UDPGA. An outline of the steps: (§1)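 Pooled human liver microsomes (30 donors), 0.5 or 10 µg, with alamethicin at 5% of total protein. Incubated with 50 mM phosphate pH 7.4, 10 mM MgCl₂, 5 mM UDPGA and 10% DMSO for 15–60 min at 37°C. Each glucuronide regioisomer quantified by HPLC, in triplicate, with substrate consumption at or below 10%.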
(In general: Liver microsomes are a subcellular fraction often used to study metabolism.)

Data set [3] addresses T1, UDP-glucuronosyltransferase 1A4 (Homo sapiens, UniProt P22310).
T1 sequence (P22310 whole entry): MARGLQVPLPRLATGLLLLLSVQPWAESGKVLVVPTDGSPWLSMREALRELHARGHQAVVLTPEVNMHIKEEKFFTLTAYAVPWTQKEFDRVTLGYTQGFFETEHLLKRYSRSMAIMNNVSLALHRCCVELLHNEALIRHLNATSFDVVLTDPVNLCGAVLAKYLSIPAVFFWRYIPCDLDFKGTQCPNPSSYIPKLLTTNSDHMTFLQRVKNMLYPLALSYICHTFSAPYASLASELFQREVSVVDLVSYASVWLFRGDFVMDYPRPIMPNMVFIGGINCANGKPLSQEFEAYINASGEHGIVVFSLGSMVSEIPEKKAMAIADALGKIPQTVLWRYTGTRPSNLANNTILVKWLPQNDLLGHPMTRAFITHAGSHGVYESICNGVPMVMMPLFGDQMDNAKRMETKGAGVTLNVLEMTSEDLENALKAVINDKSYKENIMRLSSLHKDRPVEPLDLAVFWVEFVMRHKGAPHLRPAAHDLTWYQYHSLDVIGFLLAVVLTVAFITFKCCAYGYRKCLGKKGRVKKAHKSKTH
Briefly: Drug metabolism assessed as recombinant human C-terminal His-tagged UGT1A4-mediated 16-epiestriol-16-glucuronide formation at 200 uM after 15 to 60 mins by HPLC analysis in presence of UDPGA. The settings on record: recombinant enzyme. An outline of the steps:
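Screening at a single substrate concentration of 200 μM, in triplicate. The reaction used 5 or 50 µg of UGT-enriched insect cell membranes in 50 mM phosphate pH 7.4 with 10 mM MgCl₂ and 5 mM UDPGA, 10% final DMSO. Incubation was 15–60 min at 37°C. Perchloric acid stopped the reaction and supernatants were analysed by HPLC. Controls lacked UDPGA. Rates were normalized to relative UGT expression level.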

Data set [4] relates to Liver microsome. Briefly: Drug metabolism in human liver microsomes assessed as 16-epiestriol-16-glucuronide formation after 15 to 60 mins by Michaelis-Menten equation analysis in presence of UDPGA. In short, it runs like this:
as §1

The target of data set [5] is T2, UDP-glucuronosyltransferase 2B7 (Homo sapiens, UniProt P16662).
T2 sequence (P16662 whole entry): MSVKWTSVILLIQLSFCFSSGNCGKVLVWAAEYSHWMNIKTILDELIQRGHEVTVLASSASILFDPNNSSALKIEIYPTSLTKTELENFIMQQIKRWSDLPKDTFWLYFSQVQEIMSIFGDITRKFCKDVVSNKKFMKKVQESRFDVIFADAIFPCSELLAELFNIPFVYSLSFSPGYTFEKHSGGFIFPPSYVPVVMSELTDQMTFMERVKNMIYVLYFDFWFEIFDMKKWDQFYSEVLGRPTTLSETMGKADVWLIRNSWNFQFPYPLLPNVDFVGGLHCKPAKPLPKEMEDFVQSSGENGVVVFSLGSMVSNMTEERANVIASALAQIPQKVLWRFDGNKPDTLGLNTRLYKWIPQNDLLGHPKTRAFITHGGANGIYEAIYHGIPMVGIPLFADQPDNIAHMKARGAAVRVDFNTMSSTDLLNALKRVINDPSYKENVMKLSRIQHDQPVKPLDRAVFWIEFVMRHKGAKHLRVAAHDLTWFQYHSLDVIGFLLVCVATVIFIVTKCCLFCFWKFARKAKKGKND
Briefly: Drug metabolism assessed as recombinant human C-terminal His-tagged UGT2B7-mediated 16-epiestriol-16-glucuronide formation after 15 to 60 mins by Michaelis-Menten equation analysis in presence of UDPGA. The note with it: recombinant enzyme. An outline of the steps: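 For kinetics, the aglycone ranged from 0.2 to 300 μM in DMSO (10% final) with 5 mM UDPGA, 10 mM MgCl₂ and 50 mM phosphate pH 7.4. Enzyme was UGT-enriched insect cell membranes. Incubation was 15–60 min at 37°C, in triplicate, keeping substrate consumption ≤10%. Products were measured by HPLC and fitted to Michaelis-Menten. Rates were normalized to expression level.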

Data set [6] concerns the target T3, UDP-glucuronosyltransferase 2A1 (Homo sapiens, UniProt P0DTE4).
T3 sequence (P0DTE4 whole entry): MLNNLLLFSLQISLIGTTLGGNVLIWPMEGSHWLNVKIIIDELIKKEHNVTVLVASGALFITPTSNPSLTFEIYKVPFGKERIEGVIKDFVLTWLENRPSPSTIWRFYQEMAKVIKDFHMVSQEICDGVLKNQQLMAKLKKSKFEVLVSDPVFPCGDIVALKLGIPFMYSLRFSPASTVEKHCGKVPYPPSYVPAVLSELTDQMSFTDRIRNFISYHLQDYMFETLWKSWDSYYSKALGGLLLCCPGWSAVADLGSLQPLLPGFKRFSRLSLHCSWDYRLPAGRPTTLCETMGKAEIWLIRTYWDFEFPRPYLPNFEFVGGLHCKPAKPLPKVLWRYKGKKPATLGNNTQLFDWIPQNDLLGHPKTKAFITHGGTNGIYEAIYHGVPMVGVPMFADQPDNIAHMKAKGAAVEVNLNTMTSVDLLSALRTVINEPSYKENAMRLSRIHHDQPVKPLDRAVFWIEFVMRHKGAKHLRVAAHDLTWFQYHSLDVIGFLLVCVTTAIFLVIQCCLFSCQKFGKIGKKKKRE
Description: Drug metabolism assessed as recombinant human C-terminal His-tagged UGT2A1-mediated 16-epiestriol-16-glucuronide formation after 15 to 60 mins by Michaelis-Menten equation analysis in presence of UDPGA. The settings on record: recombinant enzyme.

As a reminder, the Km is the concentration of substrate that gives half-maximal velocity. The Vmax is the top rate of the reaction or transport when substrate is in excess. Consider `C[C@]12CC[C@@H]3c4ccc(O)cc4CC[C@H]3[C@@H]1C[C@@H](O)[C@H]2O`, for which, in data set [1], the Km came out at 820 µM and the Vmax is recorded as 266 pmol/min/mg. Also, in the data set with Liver microsome [2], the Km was 7.8 µM and the Vmax is 128 pmol/min/mg.

For `C[C@]12CC[C@@H]3c4ccc(O)cc4CC[C@H]3[C@@H]1C[C@H](O)[C@@H]2O` [EPIESTRIOL], the Drug metabolism result is given as “metabolite_not_detected” in data set [3], 2700 pmol/min/mg in data set [5] and 260 pmol/min/mg in data set [6]. Also, in the data set on Liver microsome [4], the Km amounted to 33 µM. The Vmax in the data set with Liver microsome [4] came to 8011 pmol/min/mg.
